The source of these data is ChEMBL document CHEMBL3769367, “Orexin Receptor Antagonists: New Therapeutic Agents for the Treatment of Insomnia” (J Med Chem, 2016).

The bioavailability is the share of a dose that reaches the circulation, judged against a reference dose that is usually intravenous. For orientation: Tmax means the time at which the peak concentration occurs.

Data set [1] concerns Homo sapiens. Nature of the data set: Effect on sleep parameter in insomnia patient assessed as wake after sleep onset time at 60 mg, po administered two consecutive nights 90 mins prior to sleep by polysomnography. Format: functional.
In data set [2] the test system is Homo sapiens. The experiment in a line: Effect on sleep parameter in insomnia patient assessed as wake after sleep onset time at 30 mg, po administered two consecutive nights 90 mins prior to sleep by polysomnography. Format: functional.
Data set [3] relates to Homo sapiens. Nature of the data set: Effect on sleep parameter in insomnia patient assessed as sleep efficiency at 30 mg, po administered two consecutive nights 90 mins prior to sleep by polysomnography. Format: functional.
The test system of data set [4] is Plasma. The experiment in a line: Drug metabolism in human plasma assessed as 2-(((S)-1-(5-(4-fluorophenyl)-2-methylthiazole-4-carbonyl)piperidin-2-yl)methyl)-3,5-dihydroxy-3,4-dihydroisoquinolin-1(2H)-one formation at 30 mg, po by LSC analysis. Format: ADME, organism-based. Conditions: in vivo. In a few lines:
(§1)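 Eight healthy subjects received a single 30 mg oral dose of radiolabeled compound. Plasma extracts were profiled for metabolites, each expressed as a percentage of the radioactive dose.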

In data set [5] the test system is Homo sapiens. The experiment in a line: Effect on sleep parameter in insomnia patient assessed as latency to persistent sleep time at 30 mg, po administered two consecutive nights 90 mins prior to sleep by polysomnography. Format: functional.
Data set [6] concerns Plasma. The experiment in a line: Drug metabolism in human plasma assessed as (S)-2-(2-((1-(5-(4-fluorophenyl)-2-methylthiazole-4-carbonyl)piperidin-2-yl)methylcarbamoyl)-6-hydroxyphenyl)acetic acid formation at 30 mg, po by LSC analysis. Conditions: in vivo. Format: ADME, organism-based. Put shortly:
as §1

Data set [7] deals with Homo sapiens. The experiment in a line: Effect on sleep parameter in insomnia patient assessed as latency to persistent sleep time at 60 mg, po administered two consecutive nights 90 mins prior to sleep by polysomnography. Format: functional.
Data set [8] deals with Homo sapiens. Nature of the data set: Effect on sleep parameter in insomnia patient assessed as total sleep time at 30 mg, po administered two consecutive nights 90 mins prior to sleep by polysomnography. Format: functional.
Data set [9] in a line: Half life in human plasma. In kind it is ADME, organism-based.
In data set [10] the test system is Homo sapiens. Nature of the data set: Effect on sleep parameter in insomnia patient assessed as sleep efficiency at 10 mg, po administered two consecutive nights 90 mins prior to sleep by polysomnography. In kind it is functional.
In data set [11] the test system is Homo sapiens. The experiment in a line: Effect on sleep parameter in insomnia patient assessed as total sleep time at 10 mg, po administered two consecutive nights 90 mins prior to sleep by polysomnography. Format: functional.
The subject of data set [12] is Homo sapiens. The experiment in a line: Effect on sleep parameter in insomnia patient assessed as latency to persistent sleep time at 10 mg, po administered two consecutive nights 90 mins prior to sleep by polysomnography. In kind it is functional.
The test system of data set [13] is Homo sapiens. Nature of the data set: Effect on sleep parameter in insomnia patient assessed as wake after sleep onset time at 10 mg, po administered two consecutive nights 90 mins prior to sleep by polysomnography. In kind it is functional.
Data set [14] concerns Homo sapiens. Nature of the data set: Effect on sleep parameter in insomnia patient assessed as total sleep time at 60 mg, po administered two consecutive nights 90 mins prior to sleep by polysomnography. Format: functional.
Data set [15] in a line: Apparent half life of the compound in human. In kind it is ADME, organism-based. Particulars: in vivo, read-out: t1/2(app) (converted).
In data set [16] the test system is Homo sapiens. Nature of the data set: Effect on sleep parameter in insomnia patient assessed as sleep efficiency at 60 mg, po administered two consecutive nights 90 mins prior to sleep by polysomnography. Format: functional.
Data set [17] is described as follows: Oral bioavailability in human. Format: ADME, organism-based. Particulars: in vivo.
Data set [18] has as its system Homo sapiens. Nature of the data set: Effect on sleep parameter in insomnia patient assessed as total sleep time at 100 mg, po by polysomnography. In kind it is functional.
Data set [19] relates to Homo sapiens. The experiment in a line: Effect on sleep parameter in insomnia patient assessed as sleep efficiency at 200 mg, po by polysomnography. In kind it is functional.
In data set [20] the test system is Homo sapiens. Nature of the data set: Effect on sleep parameter in insomnia patient assessed as latency to persistent sleep time at 100 mg, po by polysomnography. In kind it is functional.
Data set [21] is described as follows: Oral bioavailability in Wistar rat. In kind it is ADME, organism-based. Conditions: in vivo.
In data set [22] the test system is Rattus norvegicus. The experiment in a line: Effect on sleep parameter in Wistar rat assessed as NREM sleep duration time at 100 mg/kg, po measured over 12 hrs (reference value: 243 +/- 8 min). Format: functional.
Data set [23] relates to Homo sapiens. The experiment in a line: Effect on sleep parameter in insomnia patient assessed as wake after sleep onset time at 200 mg, po by polysomnography. Format: functional.
The test system of data set [24] is Homo sapiens. Nature of the data set: Effect on sleep parameter in insomnia patient assessed as latency to persistent sleep time at 50 mg, po by polysomnography. In kind it is functional.
Data set [25] deals with Homo sapiens. The experiment in a line: Effect on sleep parameter in insomnia patient assessed as total sleep time at 200 mg, po by polysomnography. Format: functional.
The nature of data set [26]: Half life in iv dosed Wistar rat. Format: ADME, organism-based. Particulars: in vivo.
The test system of data set [27] is Homo sapiens. Nature of the data set: Effect on sleep parameter in insomnia patient assessed as total sleep time at 50 mg, po by polysomnography. Format: functional.
Data set [28] has as its system Homo sapiens. The experiment in a line: Effect on sleep parameter in insomnia patient assessed as latency to persistent sleep time at 400 mg, po by polysomnography. Format: functional.
Data set [29] in a line: Elimination half life in human at 1 to 1000 mg administered as single dose. Conditions: in vivo, read-out: beta t1/2 (converted). In kind it is ADME, organism-based.
A short description of data set [30]: Ratio of drug level in brain to plasma in Wistar rat. Format: ADME, cell-free. Particulars: read-out: BPR.
The test system of data set [31] is Rattus norvegicus. The experiment in a line: Effect on sleep parameter in Wistar rat assessed as latency to persistent REM time at 100 mg/kg, po measured over 12 hrs (reference value: 101 +/- 17 min). Format: functional.
For data set [32], the system named is Homo sapiens. Nature of the data set: Effect on sleep parameter in insomnia patient assessed as sleep efficiency at 100 mg, po by polysomnography. Format: functional.
Data set [33] relates to Homo sapiens. Nature of the data set: Effect on sleep parameter in insomnia patient assessed as sleep efficiency at 400 mg, po by polysomnography. In kind it is functional.
The test system of data set [34] is Homo sapiens. Nature of the data set: Effect on sleep parameter in insomnia patient assessed as wake after sleep onset time at 400 mg, po by polysomnography. In kind it is functional.
Data set [35] is described as follows: Ratio of drug level in CSF to plasma in Wistar rat.
Data set [36] in a line: Oral bioavailability in Beagle dog. In kind it is ADME, organism-based, Canis lupus familiaris. Conditions: in vivo.
The test system of another data set is Canis familiaris. Nature of the data set: Effect on sleep parameter in po dosed Beagle dog by EEG analysis. In kind it is functional, Canis lupus familiaris.
Data set [37] has as its system Homo sapiens. Nature of the data set: Effect on sleep parameter in insomnia patient assessed as total sleep time at 400 mg, po by polysomnography. Format: functional.
The subject of data set [38] is Rattus norvegicus. Nature of the data set: Effect on sleep parameter in Wistar rat assessed as REM sleep duration time at 100 mg/kg, po measured over 12 hrs (reference value: 33 +/- 4 min). In kind it is functional.
For data set [39], the system named is Homo sapiens. The experiment in a line: Effect on sleep parameter in insomnia patient assessed as latency to persistent sleep time at 200 mg, po by polysomnography. Format: functional.
Data set [40] concerns Rattus norvegicus. The experiment in a line: Effect on sleep parameter in po dosed Wistar rat by EEG analysis. In kind it is functional.
Data set [41] concerns Rattus norvegicus. Nature of the data set: Effect on sleep parameter in Wistar rat assessed as latency to persistent NREM time at 100 mg/kg, po measured over 12 hrs (reference value: 40 +/- 3 min). In kind it is functional.
In data set [42] the test system is Homo sapiens. The experiment in a line: Effect on sleep parameter in insomnia patient assessed as wake after sleep onset time at 100 mg, po by polysomnography. In kind it is functional.
Data set [43] is described as follows: Tmax in human at 1 to 1000 mg administered as single dose. Format: ADME, organism-based. Conditions: in vivo.
A short description of data set [44]: Plasma protein binding in Wistar rat. Conditions: read-out: PPB (converted). In kind it is ADME, cell-free.
Data set [45] has as its system Homo sapiens. The experiment in a line: Effect on sleep parameter in insomnia patient assessed as sleep efficiency at 50 mg, po by polysomnography. Format: functional.
Data set [46] deals with Homo sapiens. The experiment in a line: Effect on sleep parameter in insomnia patient assessed as wake after sleep onset time at 50 mg, po by polysomnography. Format: functional.

Consider `Cc1nc(C(=O)N2CCCC[C@H]2CNC(=O)c2cccc3occc23)c(-c2ccc(F)cc2)s1` (stereo in doubt; form 1) [SB-649868], for which the Time was -29 min in the data set on Homo sapiens [1]; -18.4 min with Homo sapiens [2]; -33 min in the data set on Homo sapiens [5]; -43.7 min in the data set on Homo sapiens [7]; 49.7 min with Homo sapiens [8]; 22.4 min in the data set with Homo sapiens [11]. The Time in the data set on Homo sapiens [12] was -26.1 min; in the data set with Homo sapiens [13], 3.2 min; with Homo sapiens [14] it was 69.8 min. The Activity is recorded as 10.4% in the data set with Homo sapiens [3], 4.7% in the data set with Homo sapiens [10] and 14.6% in the data set with Homo sapiens [16]. The Drug metabolism stood at 2 %ID in the data set with Plasma [4] and 11 %ID in the data set on Plasma [6]. Also, the half-life in data set [9] is 4 h; in [15] it was 5 h.
Regarding `CNC(=O)[C@@H](c1ccccc1)N1CCc2cc(OC)c(OC)cc2[C@@H]1CCc1ccc(C(F)(F)F)cc1` [ALMOREXANT], the bioavailability in data set [17] came to 11%; in data set [21], 8%; in data set [36], 18%. In addition, the Time with Homo sapiens [18] is on record as 21.4 min; in the data set with Homo sapiens [20], -10.4 min; with Rattus norvegicus [22], 286 min; with Homo sapiens [23] it was -34.3 min; with Homo sapiens [24] it was -5.7 min; in the data set on Homo sapiens [25], 39.3 min. Further, the Time with Homo sapiens [27] is recorded as 15.8 min; with Homo sapiens [28], -18 min; in the data set with Rattus norvegicus [31], 91 min; in the data set on Homo sapiens [34] it was -54 min; with Homo sapiens [37] it was 69.7 min; in the data set with Rattus norvegicus [38], 50 min. Moreover, the Time in the data set on Homo sapiens [39] is listed as -10.4 min; in the data set with Rattus norvegicus [41], 30 min; with Homo sapiens [42] it was -20.1 min; in the data set on Homo sapiens [46] it was -6.7 min. Also, the Activity with Homo sapiens [19] was 8.2%; in the data set on Homo sapiens [32], 4.6%; in the data set with Homo sapiens [33] it was 14.4%; in the data set with Canis familiaris, 100 mg/kg; in the data set on Rattus norvegicus [40] it was 30 mg/kg; with Homo sapiens [45] it was 3.3%. Moreover, the half-life in [26] was 8 h; in data set [29] it was 13.1 h. Further, the Kp was 0.3 in data set [30] and 0.002 in [35]. The time to peak (Tmax) in data set [43] was determined as 0.7 h. Moreover, in [44], the fraction unbound is 0.01.
